Test results as given in ChEMBL document CHEMBL1154858, “Synthesis, in vitro antibacterial and antifungal evaluations of new alpha-hydroxyphosphonate and new alpha-acetoxyphosphonate derivatives of tetrazolo [1, 5-a] quinoline” (2010).
In brackets after ≈: the same amount, converted by molar mass.

Key:
Format in all cases: functional
[1] = system: Candida albicans; assay: Antifungal activity against Candida albicans MTCC 277 after 24 hrs by cup plate method; conditions: MTCC 277, 24 h
Summary of the method: (§1)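 Cup-plate MIC on Mueller Hinton agar plates containing the compound at 0 (control), 1, 2, 3, 5, 10, 15, 20, 30 and 40 (unit unclear), with compounds dissolved in DMF. Plates were read after 24 h and incubated further up to 72 h where needed. MIC is the lowest concentration giving no visible macroscopic growth.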

[2] = system: Aspergillus niger; assay: Antifungal activity against Aspergillus niger NCIM 545 after 24 hrs by cup plate method; conditions: NCIM 545, 24 h; summary of the method: as §1
[3] = system: Bacillus subtilis; assay: Antibacterial activity against Bacillus subtilis NCIM 2250 after 24 hrs by cup plate method; conditions: NCIM 2250, 24 h; summary of the method: as §1
[4] = system: Aspergillus niger; assay: Antifungal activity against Aspergillus niger NCIM 545 after 48 hrs by agar cup plate method
Summary of the method: (§2)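 Fungal zone-of-inhibition test in Czapek Dox medium by the agar cup method, with compounds dissolved in DMF and griseofulvin in DMF as the reference. Plates were incubated at 28 ± 0.5 °C for 48 h. Activity was taken as the diameter of the zone of inhibited growth around the cup.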

[5] = system: Escherichia coli; assay: Antibacterial activity against Escherichia coli ATCC 25922 after 24 hrs by cup plate method; conditions: ATCC 25922, 24 h; summary of the method: as §1
[6] = system: Escherichia coli; assay: Antibacterial activity against Escherichia coli ATCC 25922 after 48 hrs by agar cup plate method
Summary of the method: (§3)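 Agar cup plate zone-of-inhibition assay on Mueller Hinton agar, with compounds dissolved in DMF and streptomycin in DMF as the reference. Plates were incubated at 37 ± 0.5 °C for 48 h. Inhibition was scored as the diameter of the growth-free zone around the cup.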

[7] = system: Candida albicans; assay: Antifungal activity against Candida albicans MTCC 277 after 48 hrs by agar cup plate method; summary of the method: as §2
[8] = system: Bacillus subtilis; assay: Antibacterial activity against Bacillus subtilis NCIM 2250 after 48 hrs by agar cup plate method; summary of the method: as §3

SMILES | MIC [1] | MIC [2] | MIC [3] | diameter of the inhibition zone (DIZ) [4] | MIC [5] | diameter of the inhibition zone (DIZ) [6] | diameter of the inhibition zone (DIZ) [7] | diameter of the inhibition zone (DIZ) [8]
CCOP(=O)(OCC)C(OC(C)=O)c1cc2cc(C)ccc2n2nnnc12 (configuration not stated) | 10 µg/mL (≈ 25.5 µM) | 10 µg/mL (≈ 25.5 µM) | 10 µg/mL (≈ 25.5 µM) | 14.1 mm | 15 µg/mL (≈ 38.2 µM) | 11.4 mm | 13.1 mm | 12 mm
CCOP(=O)(OCC)C(OC(C)=O)c1cc2ccccc2n2nnnc12 (configuration not stated) | 10 µg/mL (≈ 26.4 µM) | 20 µg/mL (≈ 52.9 µM) | 15 µg/mL (≈ 39.6 µM) | 13.4 mm | 10 µg/mL (≈ 26.4 µM) | 12.5 mm | 14.2 mm | 11.2 mm
CCOP(=O)(OCC)C(OC(C)=O)c1cc2cccc(OC)c2n2nnnc12 (configuration not stated) | 15 µg/mL (≈ 36.7 µM) | 15 µg/mL (≈ 36.7 µM) | 15 µg/mL (≈ 36.7 µM) | 13.4 mm | 25 µg/mL (≈ 61.2 µM) | 13.9 mm | 12.1 mm | 11.4 mm
CCOP(=O)(OCC)C(O)c1cc2cccc(CC)c2n2nnnc12 (configuration not stated) | 10 µg/mL (≈ 27.4 µM) | 10 µg/mL (≈ 27.4 µM) | 10 µg/mL (≈ 27.4 µM) | 14.2 mm | 20 µg/mL (≈ 54.9 µM) | 16.2 mm | 13.4 mm | 14.5 mm
CCOP(=O)(OCC)C(O)c1cc2ccc(C)cc2n2nnnc12 (configuration not stated) | 10 µg/mL (≈ 28.5 µM) | 15 µg/mL (≈ 42.8 µM) | 10 µg/mL (≈ 28.5 µM) | 13.2 mm | 15 µg/mL (≈ 42.8 µM) | 12 mm | 13.8 mm | 13.6 mm
CCOP(=O)(OCC)C(OC(C)=O)c1cc2cc(OC)ccc2n2nnnc12 (configuration not stated) | 10 µg/mL (≈ 24.5 µM) | 10 µg/mL (≈ 24.5 µM) | 10 µg/mL (≈ 24.5 µM) | 14.2 mm | 10 µg/mL (≈ 24.5 µM) | 12.4 mm | 13.4 mm | 13.2 mm
CCOP(=O)(OCC)C(O)c1cc2cccc(OC)c2n2nnnc12 (configuration not stated) | 15 µg/mL (≈ 40.9 µM) | 15 µg/mL (≈ 40.9 µM) | 10 µg/mL (≈ 27.3 µM) | 11.5 mm | 15 µg/mL (≈ 40.9 µM) | 13.3 mm | 13.8 mm | 12.5 mm
CCOP(=O)(OCC)C(OC(C)=O)c1cc2ccc(OC)cc2n2nnnc12 (configuration not stated) | 10 µg/mL (≈ 24.5 µM) | 25 µg/mL (≈ 61.2 µM) | 10 µg/mL (≈ 24.5 µM) | 12.5 mm | 15 µg/mL (≈ 36.7 µM) | 11.1 mm | 13.8 mm | 12.5 mm
CCOP(=O)(OCC)C(O)c1cc2cc(OC)ccc2n2nnnc12 (configuration not stated) | 10 µg/mL (≈ 27.3 µM) | 15 µg/mL (≈ 40.9 µM) | 10 µg/mL (≈ 27.3 µM) | 12.2 mm | 15 µg/mL (≈ 40.9 µM) | 13.3 mm | 14.1 mm | 12.4 mm
CCOc1ccc2c(c1)cc(C(O)P(=O)(OCC)OCC)c1nnnn12 (configuration not stated) | 10 µg/mL (≈ 26.3 µM) | 15 µg/mL (≈ 39.4 µM) | 10 µg/mL (≈ 26.3 µM) | 12.8 mm | 15 µg/mL (≈ 39.4 µM) | 13.5 mm | 13.8 mm | 15.4 mm
CCOP(=O)(OCC)C(O)c1cc2cc(C)ccc2n2nnnc12 (configuration not stated) | 10 µg/mL (≈ 28.5 µM) | 10 µg/mL (≈ 28.5 µM) | 10 µg/mL (≈ 28.5 µM) | 14.2 mm | 10 µg/mL (≈ 28.5 µM) | 15 mm | 13.2 mm | 15.2 mm
CCOP(=O)(OCC)C(OC(C)=O)c1cc2cccc(C)c2n2nnnc12 (configuration not stated) | 10 µg/mL (≈ 25.5 µM) | 15 µg/mL (≈ 38.2 µM) | 20 µg/mL (≈ 51 µM) | 12.2 mm | 10 µg/mL (≈ 25.5 µM) | 13.4 mm | 12.2 mm | 13.1 mm
COC1=CC(=O)C[C@@H](C)[C@]12Oc1c(Cl)c(OC)cc(OC)c1C2=O [GRISEOFULVIN] | 5 µg/mL (≈ 14.2 µM) | 5 µg/mL (≈ 14.2 µM) |  | 16.5 mm |  |  | 16.4 mm | 
CCOP(=O)(OCC)C(OC(C)=O)c1cc2ccc(C)cc2n2nnnc12 (configuration not stated) | 10 µg/mL (≈ 25.5 µM) | 10 µg/mL (≈ 25.5 µM) | 10 µg/mL (≈ 25.5 µM) | 15.2 mm | 15 µg/mL (≈ 38.2 µM) | 13.2 mm | 13.4 mm | 14.1 mm
CN[C@@H]1[C@H](O[C@H]2[C@H](O[C@H]3[C@H](O)[C@@H](O)[C@H](N=C(N)N)[C@@H](O)[C@@H]3N=C(N)N)O[C@@H](C)[C@]2(O)C=O)O[C@@H](CO)[C@H](O)[C@H]1O [STREPTOMYCIN] |  |  | 5 µg/mL (≈ 8.6 µM) |  | 5 µg/mL (≈ 8.6 µM) | 16.2 mm |  | 16.4 mm
CCOP(=O)(OCC)C(OC(C)=O)c1cc2cccc(CC)c2n2nnnc12 (configuration not stated) | 10 µg/mL (≈ 24.6 µM) | 15 µg/mL (≈ 36.9 µM) | 10 µg/mL (≈ 24.6 µM) | 13.5 mm | 10 µg/mL (≈ 24.6 µM) | 14.2 mm | 12.1 mm | 15.1 mm
CCOc1ccc2c(c1)cc(C(OC(C)=O)P(=O)(OCC)OCC)c1nnnn12 (configuration not stated) | 10 µg/mL (≈ 23.7 µM) | 10 µg/mL (≈ 23.7 µM) | 10 µg/mL (≈ 23.7 µM) | 14.5 mm | 10 µg/mL (≈ 23.7 µM) | 13.8 mm | 14.1 mm | 12.1 mm
CCOP(=O)(OCC)C(O)c1cc2cccc(C)c2n2nnnc12 (configuration not stated) | 10 µg/mL (≈ 28.5 µM) | 15 µg/mL (≈ 42.8 µM) | 10 µg/mL (≈ 28.5 µM) | 13.1 mm | 25 µg/mL (≈ 71.4 µM) | 13.7 mm | 13 mm | 12.3 mm
CCOP(=O)(OCC)C(O)c1cc2ccc(OC)cc2n2nnnc12 (configuration not stated) | 10 µg/mL (≈ 27.3 µM) | 10 µg/mL (≈ 27.3 µM) | 10 µg/mL (≈ 27.3 µM) | 14.4 mm | 15 µg/mL (≈ 40.9 µM) | 13.6 mm | 13.4 mm | 12 mm
CCOP(=O)(OCC)C(O)c1cc2ccccc2n2nnnc12 (configuration not stated) | 10 µg/mL (≈ 29.7 µM) | 15 µg/mL (≈ 44.6 µM) | 10 µg/mL (≈ 29.7 µM) | 12.1 mm | 20 µg/mL (≈ 59.5 µM) | 13.4 mm | 13.6 mm | 12 mm
